The source made the active and inactive calls. No cut-off for these calls is given here.
Key:
HL-60 = assay: Cytotoxicity against human HL60 cells by SRB assay; format: functional, cell-based
Method in brief: (§1)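 SRB assay on tumor cells. Three independent experiments, five replicate wells for each concentration. IC50 obtained by linear regression where applicable. Mitomycin served as positive control.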

Aorta [1] = assay: Vasodilatory activity in rat thoracic aorta assessed as relaxation of phenylephrine-induced precontraction at 10 ug/mL; format: functional; set-up: scale not given: the % may be the effect or the level left
Method in brief: (§2)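 Isolated thoracic aortic rings about 3 mm long, taken after pentobarbital anesthesia (60 mg/kg ip). Rings held in Krebs solution at pH 7.4 and 37 °C, gassed with 95% O2/5% CO2, for isometric tension recording. Equilibrated 1 h at 2 g resting tension, then challenged repeatedly with 80 mM KCl. Precontracted with 10^-6 M phenylephrine. Endothelium confirmed by >80% relaxation to 10^-6 M acetylcholine.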

SMMC-7721 = assay: Cytotoxicity against human SMMC7721 cells by SRB assay; format: functional, cell-based; method in brief: as §1
Aorta [2] = assay: Vasodilatory activity in rat thoracic aorta assessed as relaxation of phenylephrine-induced precontraction at 4 to 10 ug/mL; format: functional, tissue-based; method in brief: as §2
[3] = Solubility of the compound; format: physicochemical

solubility [3]	SMILES	Activity (HL-60)	Activity (Aorta [1]) [%]	Activity (SMMC-7721)	Activity (Aorta [2])
–	CC1(C)C(=O)CC[C@]2(C)[C@H]3CC[C@@]4(C)[C@H](C5=CC(=O)NC5=O)CC[C@]4(C)C3=CC[C@@H]12 [LAXIRACEMOSIN H]	inactive	18.3	inactive	–
–	CC1(C)O[C@H]1C(=O)C[C@H](C(=O)O)[C@@H]1CC[C@]2(C)C3=CC[C@H]4C(C)(C)C(=O)CC[C@]4(C)[C@H]3CC[C@@]12C	inactive	–	inactive	inactive
–	CC1(C)[C@H](O)CC[C@]2(C)[C@H]3CC[C@@]4(C)[C@H](C5COC(=O)C5)CC[C@]4(C)C3=CC[C@@H]12 (stereo partly drawn)	inactive	37.5	inactive	–
Insoluble	CC(=O)[C@@H]1CC[C@]2(C)C3=CC[C@H]4C(C)(C)C(=O)CC[C@]4(C)[C@H]3CC[C@@]12C [DYSOLENTICIN G]	–	–	–	–
–	CC1(C)[C@H](O)CC[C@]2(C)[C@H]3CC[C@@]4(C)[C@H]([C@H]5COC(=O)[C@@](O)(C(C)(C)O)C5)CC[C@]4(C)C3=CC[C@@H]12	inactive	–	inactive	inactive
–	CC(C)C(=O)C1(O)CC([C@@H]2CC[C@]3(C)C4=CC[C@H]5C(C)(C)[C@H](O)CC[C@]5(C)[C@H]4CC[C@@]23C)CO1 (mixture of isomers)	inactive	–	inactive	inactive
–	C[C@@H]([C@@H]1O[C@@H]1[C@@H]1OC1(C)C)[C@@H]1CC[C@]2(C)C3=CC[C@H]4C(C)(C)C(=O)CC[C@]4(C)[C@H]3CC[C@@]12C	inactive	–	inactive	inactive
–	CC1(C)C(=O)CC[C@]2(C)[C@H]3CC[C@@]4(C)[C@H](C5COC(=O)C5)CC[C@]4(C)C3=CC[C@@H]12 (stereo partly drawn)	inactive	43.5	inactive	–
–	COC(=O)[C@@H](CC(=O)[C@@H]1OC1(C)C)[C@@H]1CC[C@]2(C)C3=CC[C@H]4C(C)(C)C(=O)CC[C@]4(C)[C@H]3CC[C@@]12C	inactive	–	inactive	–
Insoluble	CCO[C@]1([C@@H]2OC2(C)C)CC([C@@H]2CC[C@]3(C)C4=CC[C@H]5C(C)(C)[C@H](O)CC[C@]5(C)[C@H]4CC[C@@]23C)CO1 (stereo partly drawn) [DYSOLENTICIN F]	–	–	–	inactive
–	CC1(C)[C@H](O)CC[C@]2(C)[C@H]3CC[C@@]4(C)[C@H](C5=CC(=O)NC5=O)CC[C@]4(C)C3=CC[C@@H]12 [DYSOLENTICIN J]	inactive	87.4	inactive	–
Insoluble	C[C@@H](CC(=O)[C@@H]1OC1(C)C)[C@@H]1CC[C@]2(C)C3=CC[C@H]4C(C)(C)C(=O)CC[C@]4(C)[C@H]3CC[C@@]12C	–	–	–	inactive
–	CC(C)C(=O)C1(O)CC([C@@H]2CC[C@]3(C)C4=CC[C@H]5C(C)(C)C(=O)CC[C@]5(C)[C@H]4CC[C@@]23C)CO1 (mixture of isomers)	inactive	–	inactive	inactive
–	CC(C)=CC(=O)[C@@H](O)[C@H](C)[C@@H]1CC[C@]2(C)C3=CC[C@H]4C(C)(C)[C@@H](O)CC[C@]4(C)[C@H]3CC[C@@]12C	inactive	–	inactive	inactive
–	CC(C)=CCC[C@H](C)[C@@H]1CC[C@]2(C)C3=CC[C@H]4C(C)(C)[C@@H](O)CC[C@]4(C)[C@H]3CC[C@@]12C	inactive	–	inactive	inactive
–	CC(C)=C[C@@H]1C=C([C@@H]2CC[C@]3(C)C4=CC[C@H]5C(C)(C)C(=O)CC[C@]5(C)[C@H]4CC[C@@]23C)C(=O)O1	inactive	–	inactive	–
Insoluble	CC1(C)C(=O)CC[C@]2(C)[C@H]3CC[C@@]4(C)[C@H](C5=CC(O)(CO)OC5=O)CC[C@]4(C)C3=CC[C@@H]12 (mixture of isomers) [DYSOLENTICIN C]	–	–	–	–

— ChEMBL document CHEMBL1833837, “Tirucallane-type triterpenoids from Dysoxylum lenticellatum” (J Nat Prod, 2011)
